ChEMBL document CHEMBL5032510, “Identification of Novel Fused Heteroaromatics-Based MALT1 Inhibitors by High-Throughput Screening to Treat B Cell Lymphoma” (J Med Chem, 2021)
The source made the active and inactive calls. No cut-off for these calls is given here.

Key:
[1] = system: TMD8; experiment: Induction of apoptosis in human TMD8 cells assessed as early apoptotic cells at 2 uM measured after 24 hrs by Annexin V-FITC/ Propidium iodide staining based flow cytometry (reference value: 6.97%); assay type: functional
[2] = system: TMD8; experiment: Induction of apoptosis in human TMD8 cells assessed as dead cells at 10 uM measured after 24 hrs by Annexin V-FITC/ Propidium iodide staining based flow cytometry (reference value: 0%); assay type: functional
[3] = Toxicity in NCG mouse xenografted with human TMD8 cells assessed as diarrhea at 30 mg/kg/day, ip measured for 13 days; details: in vivo, 312 h
[4] = system: OCI-Ly1; experiment: Induction of apoptosis in human OCI-Ly1 cells assessed as early apoptotic cells at 2 uM measured after 24 hrs by Annexin V-FITC/ Propidium iodide staining based flow cytometry (reference value: 1.29%); assay type: functional
[5] = Induction of apoptosis in human HBL1 cells assessed as viable cells at 10 uM measured after 24 hrs by Annexin V-FITC/ Propidium iodide staining based flow cytometry (reference value: 88.1%); assay type: functional; details: read-out: Activity
[6] = system: TMD8; experiment: Induction of apoptosis in human TMD8 cells assessed as early apoptotic cells at 10 uM measured after 24 hrs by Annexin V-FITC/ Propidium iodide staining based flow cytometry (reference value: 6.97%); assay type: functional
[7] = system: HBL1; experiment: Induction of apoptosis in human HBL1 cells assessed as increase in cleaved caspase 3 level measured after 12 hrs by Western blot analysis; assay type: functional, cell-based
Procedure, shortened: (§1)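 HBL1, TMD8 or OCI-LY1 cells were exposed to DMSO or compound for 12 h. Cleaved PARP and caspase-3 were probed by western blot with HRP-conjugated secondary antibodies and chemiluminescent detection. Each lane held 20−75 μg total protein.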

[8] = system: TMD8; experiment: Induction of apoptosis in human TMD8 cells assessed as increase in cleaved PARP level measured after 12 hrs by Western blot analysis; assay type: functional, cell-based; procedure, shortened: as §1
[9] = system: TMD8; experiment: Induction of apoptosis in human TMD8 cells assessed as late apoptotic cells at 10 uM measured after 24 hrs by Annexin V-FITC/ Propidium iodide staining based flow cytometry (reference value: 2.19%); assay type: functional
[10] = system: OCI-Ly1; experiment: Induction of apoptosis in human OCI-Ly1 cells assessed as viable cells at 2 uM measured after 24 hrs by Annexin V-FITC/ Propidium iodide staining based flow cytometry (reference value: 97.8%); assay type: functional; details: read-out: Activity
[11] = Induction of apoptosis in human HBL1 cells assessed as early apoptotic cells at 10 uM measured after 24 hrs by Annexin V-FITC/ Propidium iodide staining based flow cytometry (reference value: 4.85%); assay type: functional
[12] = MRT (0 to t) in CD-1 mouse at 1 mg/kg, iv by LC-MS/MS analysis; assay type: ADME, organism-based; details: in vivo
Procedure, shortened: (§2)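 Male ICR (CD-1) mice (n = 9). Compound formulated in 5% DMSO + 5% Tween-80 in 90% saline and dosed 10 mg/kg po, 1 mg/kg ip or 1 mg/kg iv. Blood drawn from the jugular vein at set time points and held on ice. Plasma separated by centrifugation and stored at −80 °C before parameter derivation.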

[13] = Half life in CD-1 mouse at 10 mg/kg, po by LC-MS/MS analysis; assay type: ADME, organism-based; details: in vivo
Procedure, shortened: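 Compound formulated in 5% DMSO + 5% Tween-80 in 90% saline and given to male ICR (CD-1) mice (n = 9) at 10 mg/kg po, 1 mg/kg ip or 1 mg/kg iv. Blood was drawn via the jugular vein at set time points and held on ice. Plasma was separated by centrifugation and stored at −80 °C before PK parameters were derived.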

[14] = system: OCI-Ly1; experiment: Induction of apoptosis in human OCI-Ly1 cells assessed as viable cells at 5 uM measured after 24 hrs by Annexin V-FITC/ Propidium iodide staining based flow cytometry (reference value: 97.8%); assay type: functional; details: read-out: Activity
[15] = system: TMD8; experiment: Induction of apoptosis in human TMD8 cells assessed as increase in cleaved caspase 3 level measured after 12 hrs by Western blot analysis; assay type: functional, cell-based; procedure, shortened: as §1
[16] = system: TMD8; experiment: Induction of apoptosis in human TMD8 cells assessed as dead cells at 2 uM measured after 24 hrs by Annexin V-FITC/ Propidium iodide staining based flow cytometry (reference value: 0%); assay type: functional
[17] = target: Nuclear factor NF-kappa-B complex (Homo sapiens) (UniProt Q00653+P19838+Q04206); experiment: Inhibition of NF-kappaB signalling in human HBL1 cells assessed as reduction in phosphorylation of IkappaB-alpha at 8 uM preincubated for 30 mins followed by proteosome inhibitor MG-132 addition and measured after 2 hrs by Western blot analysis; assay type: cell-based; details: time 2.5 hrs
Chain of Nuclear factor NF-kappa-B complex (Homo sapiens) (P19838 whole entry, looked up): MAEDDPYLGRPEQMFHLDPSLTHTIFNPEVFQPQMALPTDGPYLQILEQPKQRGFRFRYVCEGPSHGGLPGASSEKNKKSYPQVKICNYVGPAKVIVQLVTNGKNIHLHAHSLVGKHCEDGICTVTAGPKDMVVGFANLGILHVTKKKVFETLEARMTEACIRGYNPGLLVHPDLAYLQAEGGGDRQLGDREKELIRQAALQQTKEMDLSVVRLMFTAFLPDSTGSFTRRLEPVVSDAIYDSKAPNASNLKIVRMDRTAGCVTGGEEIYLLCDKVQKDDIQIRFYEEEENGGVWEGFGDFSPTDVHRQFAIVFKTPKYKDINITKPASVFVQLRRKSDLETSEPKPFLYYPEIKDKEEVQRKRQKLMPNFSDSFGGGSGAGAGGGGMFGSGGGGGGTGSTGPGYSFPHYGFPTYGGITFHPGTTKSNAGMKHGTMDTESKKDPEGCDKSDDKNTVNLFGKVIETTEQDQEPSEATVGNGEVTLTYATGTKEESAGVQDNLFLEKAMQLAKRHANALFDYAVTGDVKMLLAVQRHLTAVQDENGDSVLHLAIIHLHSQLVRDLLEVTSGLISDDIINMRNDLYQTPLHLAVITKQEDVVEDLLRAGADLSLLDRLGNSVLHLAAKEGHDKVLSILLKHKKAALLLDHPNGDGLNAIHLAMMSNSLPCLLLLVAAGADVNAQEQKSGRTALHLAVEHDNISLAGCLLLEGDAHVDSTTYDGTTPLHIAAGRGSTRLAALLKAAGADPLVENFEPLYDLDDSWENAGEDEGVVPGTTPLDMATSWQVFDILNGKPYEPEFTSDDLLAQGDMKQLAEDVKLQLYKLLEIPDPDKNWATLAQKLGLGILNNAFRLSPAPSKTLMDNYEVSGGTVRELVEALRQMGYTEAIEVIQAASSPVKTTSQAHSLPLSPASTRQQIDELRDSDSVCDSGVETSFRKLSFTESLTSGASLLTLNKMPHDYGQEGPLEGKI
Chain of Nuclear factor NF-kappa-B complex (Homo sapiens) (Q00653 whole entry, looked up): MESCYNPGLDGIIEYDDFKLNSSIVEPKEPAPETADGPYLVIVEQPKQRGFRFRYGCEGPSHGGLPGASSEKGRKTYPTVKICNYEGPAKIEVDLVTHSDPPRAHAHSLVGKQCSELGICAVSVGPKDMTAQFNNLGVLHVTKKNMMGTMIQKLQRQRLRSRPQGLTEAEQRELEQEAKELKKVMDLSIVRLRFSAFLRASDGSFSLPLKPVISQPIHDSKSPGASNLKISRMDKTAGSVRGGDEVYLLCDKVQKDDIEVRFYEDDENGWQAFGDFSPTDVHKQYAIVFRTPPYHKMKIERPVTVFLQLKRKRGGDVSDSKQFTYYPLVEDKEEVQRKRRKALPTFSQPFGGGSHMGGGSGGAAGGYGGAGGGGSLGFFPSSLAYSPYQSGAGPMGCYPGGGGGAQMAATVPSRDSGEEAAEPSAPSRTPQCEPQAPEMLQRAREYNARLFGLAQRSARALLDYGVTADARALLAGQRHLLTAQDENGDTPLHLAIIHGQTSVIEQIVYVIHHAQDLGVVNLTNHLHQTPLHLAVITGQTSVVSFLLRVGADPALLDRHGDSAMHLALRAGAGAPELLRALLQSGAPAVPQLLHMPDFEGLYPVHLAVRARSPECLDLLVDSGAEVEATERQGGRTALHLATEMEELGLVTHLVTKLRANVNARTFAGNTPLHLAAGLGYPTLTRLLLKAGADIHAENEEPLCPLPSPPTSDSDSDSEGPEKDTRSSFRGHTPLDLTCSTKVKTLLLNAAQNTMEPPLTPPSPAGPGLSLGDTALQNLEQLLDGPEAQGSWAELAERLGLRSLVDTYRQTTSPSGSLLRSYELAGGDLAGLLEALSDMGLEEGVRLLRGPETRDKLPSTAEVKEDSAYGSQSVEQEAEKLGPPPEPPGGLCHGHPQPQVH
Chain of Nuclear factor NF-kappa-B complex (Homo sapiens) (Q04206 whole entry, looked up): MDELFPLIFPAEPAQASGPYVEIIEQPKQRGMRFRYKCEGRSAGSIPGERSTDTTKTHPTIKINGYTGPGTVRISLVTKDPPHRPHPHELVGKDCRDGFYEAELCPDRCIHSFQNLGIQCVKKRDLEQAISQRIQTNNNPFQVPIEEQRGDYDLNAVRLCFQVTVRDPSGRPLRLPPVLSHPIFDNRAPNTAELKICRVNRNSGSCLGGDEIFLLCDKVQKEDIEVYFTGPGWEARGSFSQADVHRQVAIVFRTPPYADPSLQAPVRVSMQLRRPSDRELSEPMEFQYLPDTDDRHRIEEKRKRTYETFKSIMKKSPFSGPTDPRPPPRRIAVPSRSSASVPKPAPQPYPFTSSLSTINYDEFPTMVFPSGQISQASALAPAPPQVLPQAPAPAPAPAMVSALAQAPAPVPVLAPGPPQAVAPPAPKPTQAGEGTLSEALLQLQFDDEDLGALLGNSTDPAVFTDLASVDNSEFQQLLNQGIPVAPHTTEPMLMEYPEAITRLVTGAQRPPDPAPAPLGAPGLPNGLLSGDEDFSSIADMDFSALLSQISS
Procedure, shortened: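 HBL1 cells were pretreated with compound (4 and 8 μM) for 30 min, then given 10 μM MG-132 for 2 h. Phospho-IκBα, IκBα and RelB were probed by western blot, with β-actin as loading control. Each lane held 20−75 μg total protein, with chemiluminescent detection.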

[18] = system: OCI-Ly1; experiment: Induction of apoptosis in human OCI-Ly1 cells assessed as late apoptotic cells at 5 uM measured after 24 hrs by Annexin V-FITC/ Propidium iodide staining based flow cytometry (reference value: 0.548%); assay type: functional
[19] = Tmax in CD-1 mouse at 1 mg/kg, ip by LC-MS/MS analysis; assay type: ADME, organism-based; details: in vivo; procedure, shortened: as §2
[20] = system: OCI-Ly1; experiment: Induction of apoptosis in human OCI-Ly1 cells assessed as late apoptotic cells at 2 uM measured after 24 hrs by Annexin V-FITC/ Propidium iodide staining based flow cytometry (reference value: 0.548%); assay type: functional
[21] = system: OCI-Ly1; experiment: Induction of apoptosis in human OCI-Ly1 cells assessed as late apoptotic cells at 10 uM measured after 24 hrs by Annexin V-FITC/ Propidium iodide staining based flow cytometry (reference value: 0.548%); assay type: functional
[22] = system: TMD8; experiment: Induction of apoptosis in human TMD8 cells assessed as late apoptotic cells at 5 uM measured after 24 hrs by Annexin V-FITC/ Propidium iodide staining based flow cytometry (reference value: 2.19%); assay type: functional

For `COc1ccc(OC)c(NC(=O)c2sc(=S)n(-c3ccc(C(F)(F)F)cc3)c2NC(=O)CCl)c1`, the Activity [1] was 8%, the Activity [2] was 0.625% and the Activity [3] was “Non-Toxic”. The Activity [4] was 1.87%, the viability at 10 µM [5] was 6.11% and the Activity [6] was 53.1%. The Activity [7] was “Dose-Dependent Effect”, the Activity [8] was “Dose-Dependent Effect” and the Activity [9] was 42.7%. The viability at 2 µM [10] was 97.4%, the Activity [11] was 57.8% and the MRT last [12] was 5.66 h. For the same compound, the half-life [13] was 2.83 h, the viability at 5 µM [14] was 97.4% and the Activity [15] was “Dose-Dependent Effect”. For the same compound, the Activity [16] was 0.048%, the inhibition [17] was “Active” and the Activity [18] was 0.774%. The Tmax [19] was 0.35 h, the Activity [20] was 0.688% and the Activity [21] was 1.53%. For the same compound, the Activity [22] was 25.7%.
